Source: PubChem BioAssay
AHR activator: AHR activators, primary screen, cell-based, luminescence, luciferase reporter, human; AHR-responsive luciferase reporter cells; activation, % at 5 µM; 320,000 tested, 2.5% active; AID 2796, 2010; in the data active means activation above about 47%;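 further: 0% = vehicle wells and 100% = reference agonist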
SR-BI uptake up: activators of SR-BI mediated DiI-HDL uptake, primary screen, ldlA[mSR-BI] CHO cells, DiI fluorescence | 3 h; 100 = double the neutral-control signal | activation, % at 12.5 µM | 320,000 tested, 0.096% active;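 active means mean replicate activation of at least 60% and every replicate at or above 60%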;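 further: 0% = median plate neutral-control signal and 100% = twice that signal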
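system = CHO ldlA[mSR-BI] cells, LDL receptor-null, SR-BI overexpressing | medium = Ham's F12 with 0.5% BSA, HEPES 25 mM, pH 7.4 | probe or stimulus = DiI-HDL 10 µg/mL | compound dosing = single-point compound dose | incubation = compound exposure 3 h, 37 °C | technique = DiI fluorescence, bottom read | read-out = cell-associated DiI fluorescence as measure of HDL uptake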
SMARCA2 act: SMARCA2 (BRM) function activators, primary screen, cell-based, luminescence, high throughput | MG213 cells, MMTV-luciferase reporter, dexamethasone, overnight | activation, % at 9.1 µM | 370,000 tested, 1% active; in the data active means activation above about 7.8%;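 further: 0% = vehicle wells and 100% = reference activator wells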
SR-BI HDL uptake: inhibitors of SR-BI mediated HDL lipid uptake, primary screen, ldlA[mSR-BI] cells, fluorescence, single point. ldlA[mSR-BI] CHO cells, DiI-HDL uptake fluorescence, 3 h. inhibition, % at 12.5 µM. Scavenger receptor class B member 1 (Mus musculus), Q61009. 320,000 tested, 0.96% active;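 active means mean replicate inhibition of at least 70% and a set share of replicates each scoring 70 or more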;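 further: 0% = median of neutral control wells and 100% = median of positive control wells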
Target sequence (Q61009 whole entry, looked up): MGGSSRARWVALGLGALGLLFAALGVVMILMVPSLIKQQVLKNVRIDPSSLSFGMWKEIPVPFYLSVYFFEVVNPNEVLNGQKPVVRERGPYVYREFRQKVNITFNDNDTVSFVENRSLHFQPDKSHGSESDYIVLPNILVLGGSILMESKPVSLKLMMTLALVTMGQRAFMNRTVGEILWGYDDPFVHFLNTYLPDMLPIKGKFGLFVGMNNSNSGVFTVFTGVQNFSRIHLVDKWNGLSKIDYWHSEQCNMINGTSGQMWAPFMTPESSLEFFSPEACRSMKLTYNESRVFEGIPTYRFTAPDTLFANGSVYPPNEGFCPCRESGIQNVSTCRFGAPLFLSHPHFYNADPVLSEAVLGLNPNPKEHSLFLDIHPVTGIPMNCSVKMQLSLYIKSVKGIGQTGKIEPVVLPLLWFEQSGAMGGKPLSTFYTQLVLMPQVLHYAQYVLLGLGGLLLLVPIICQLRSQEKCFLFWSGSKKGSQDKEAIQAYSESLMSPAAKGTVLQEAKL
Hep lipid drop: inhibitors of hepatocyte lipid droplet formation, primary screen, imaging, high-throughput imaging, BODIPY stain. 240,000 tested, 0.4% active. inhibition, % at 6.5 µM. AML12 mouse hepatocytes, oleate lipid droplets;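 active means lipid droplet intensity inhibited by at least 50%, with more than 500 cells counted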
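Material: mouse AML12 hepatocyte cell line, fixed after treatment; Timing: compound with oleate, overnight; Technique: high-content imaging of BODIPY-stained droplets and DAPI nuclei; Probe or stimulus: oleate, 100 µM final; Dosing: compound at 6.5 µM only.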
Yeast superoxide: reduction of superoxide in aged yeast, primary screen, HTS; S. cerevisiae aged cells, superoxide DHE fluorescence; hits give low values; 330,000 tested, 0.18% active; superoxide response (% of plate mean), % at 10 µM;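 active means superoxide response under a set limit, about three screen SD below normal, cut at about 65% in these data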;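 further: yeast aged for seven days with compound at 30 °C before DHE staining; 100% = average MFI of all compound-treated wells on the plate with controls excluded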
Active calls of the source: *; . = no result shown. Sampled rows, rich in hits. Any-hit rate of the full collection: about 4.3%.

SMILES	AHR activator	SR-BI uptake up	SMARCA2 act	SR-BI HDL uptake	Hep lipid drop	Yeast superoxide
Cc1oc2c(cc(NS(=O)(=O)c3ccc4c5c(cccc35)C(=O)N4)c3ccccc32)c1C(=O)OC(C)C	74*	7	-3	-7	.	116
COC(=O)[C@]12C[C@H](CC(=O)NCc3cccs3)C(=O)N(Cc3ccco3)C1=C[C@H](C(C)C)O[C@@H]2C1CC1	.	.	-5	.	.	.
Cc1cc(C)nc(N2CCCC(C(=O)Nc3ccc4c(c3)OCO4)C2)n1 (configuration not stated)	49*	3	-3	-3	0	86
C#CCNC(=O)C[C@H]1C[C@@]2(C(=O)OC)C(=C[C@H](C3CCCC3)O[C@@H]2C)N(CCc2ccc(OC)c(OC)c2)C1=O	.	.	-2	.	.	.
N#CCSc1ncccc1-c1nc2ccccc2[nH]1	73*	-6	-1	6	2	102
Nc1nc2ccccc2nc1N	29	12	-1	-12	-13	97
Cc1cnc(C(=O)Nc2cccc(-c3nnc4n3CCCCC4)c2)cn1	14	17	-3	-17	.	105
CN(C(=O)c1cccnc1)c1nnc(-c2ccccn2)s1	54*	3	6	-3	-1	103
COc1cc(OC)cc(-c2nnc(NC(=O)CCS(=O)(=O)c3ccc(C)cc3)o2)c1	65*	-1	-2	1	.	81
C(=N\Nc1nc(-c2ccccc2)cs1)/c1cccs1	60*	-63	6	63	2	95
COc1ccc2c(c1)[C@@]1(OCCC=C[C@H]1C)C(=O)N2Cc1ccccc1C(F)(F)F	.	.	-3	.	.	.
CCCCOC(=O)/C(=C/c1cn(C)c2ccccc12)NC(=O)c1ccc(OC)cc1	81*	-14	-3	14	4	102
O=C(C(=O)N1CCC(CNS(=O)(=O)c2ccc(C(F)(F)F)cc2)CC1)c1cc2ccccc2o1	.	.	-8	.	.	.
Cc1ccc(-c2cc(N)n(-c3ccc(C)cc3)n2)cc1	52*	-9	4	9	.	105
CCn1c(O)c(/C=C2\C=Nc3ccccc32)sc1=Nc1ccc(C)cc1	0	-63	5	63	.	92
CC(=O)c1c(C)[nH]c(C(=O)COc2ccc3ccc(=O)oc3c2)c1C	56*	-45	0	45	.	104
O=C(c1cc(-c2cccnc2)nc2ccc(Br)cc12)N1CCN(c2ncccn2)CC1	9	-9	2	9	.	90
CCOc1ncccc1C(=O)Nc1ccc(Cl)c(S(=O)(=O)N2CCCC2)c1	-2	-31	-6	31	1	96
CCOc1ccc2nc(NC(=O)Nc3ccccc3)sc2c1	78*	-51	2	51	5	110
O=[N+]([O-])c1cccc(N/N=C/c2cc([N+](=O)[O-])ccc2O)c1	54*	-30	4	30	-3	99
O=C1C=C(c2ccc(F)nc2)C[C@@H](c2ccc3c(c2)OCO3)C1	58*	-43	0	43	.	94
COc1ccc(C(=O)NC(=S)NNC(=O)c2ccco2)cc1	6	42	2	-42	-2	184
COc1ccc(Nc2cccccc2=O)cc1	-3	-26	1	26	.	97
COc1cc(C(=O)Nc2nc3ccccc3s2)ccc1OCc1c(C)noc1C	-6	-67	0	67	.	88
Cc1cc(NC(=O)c2cccnc2Cl)ccc1NC(=O)c1cc2ccccc2o1	-5	-77	-3	77*	5	110
COCCCN1CC(=O)N2C(c3cccc(C)c3)c3[nH]c4ccccc4c3C[C@H]2C1=O (some centres not stated)	11	-76	-2	76*	-4	99
CC(C)CCn1cnc2c([nH]c3cccc(Cl)c32)c1=O	60*	-6	1	6	.	83
CC(C)(C)C(=O)N1CCC[C@]2(CC[C@H](CCC#N)O2)C1	.	.	-1	.	.	.
COc1ccc(Nc2nc(-c3ccncc3)nc3ccccc23)cc1	9	-80	-2	80*	.	102
CCCCNC(=O)NC1CCN(CC(=O)Nc2ccc3c(c2)OCCO3)CC1	.	.	-5	.	.	.
